The results in this text go back to ChEMBL document CHEMBL1155454, “The pthaladyns: GTP competitive inhibitors of dynamin I and II GTPase derived from virtual screening” (J Med Chem, 2010).

Calls of active or inactive are those of the source. The rule behind the calls is not given here.

Test [1] can be described thus: Inhibition of sheep brain dynamin 1 after 30 mins by malachite green method. Set-up: species or system Ovis aries. In short, it runs like this: (§1)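 Enzyme was endogenous dynamin I purified from sheep brain. GTPase activity was read by malachite green phosphate detection, with dynamin and lipid levels set for adequate optical response. Inhibition was also scored at single concentrations of 300 or 400 μM.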

The species entered for test [2] is Ovis aries. Description: Inhibition of sheep brain dynamin 1 at 400 uM after 30 mins by malachite green method. In short, it runs like this: as §1
Another test addresses T1, Dynamin-1 (Rattus norvegicus, UniProt P21575).
T1 sequence (P21575 whole entry): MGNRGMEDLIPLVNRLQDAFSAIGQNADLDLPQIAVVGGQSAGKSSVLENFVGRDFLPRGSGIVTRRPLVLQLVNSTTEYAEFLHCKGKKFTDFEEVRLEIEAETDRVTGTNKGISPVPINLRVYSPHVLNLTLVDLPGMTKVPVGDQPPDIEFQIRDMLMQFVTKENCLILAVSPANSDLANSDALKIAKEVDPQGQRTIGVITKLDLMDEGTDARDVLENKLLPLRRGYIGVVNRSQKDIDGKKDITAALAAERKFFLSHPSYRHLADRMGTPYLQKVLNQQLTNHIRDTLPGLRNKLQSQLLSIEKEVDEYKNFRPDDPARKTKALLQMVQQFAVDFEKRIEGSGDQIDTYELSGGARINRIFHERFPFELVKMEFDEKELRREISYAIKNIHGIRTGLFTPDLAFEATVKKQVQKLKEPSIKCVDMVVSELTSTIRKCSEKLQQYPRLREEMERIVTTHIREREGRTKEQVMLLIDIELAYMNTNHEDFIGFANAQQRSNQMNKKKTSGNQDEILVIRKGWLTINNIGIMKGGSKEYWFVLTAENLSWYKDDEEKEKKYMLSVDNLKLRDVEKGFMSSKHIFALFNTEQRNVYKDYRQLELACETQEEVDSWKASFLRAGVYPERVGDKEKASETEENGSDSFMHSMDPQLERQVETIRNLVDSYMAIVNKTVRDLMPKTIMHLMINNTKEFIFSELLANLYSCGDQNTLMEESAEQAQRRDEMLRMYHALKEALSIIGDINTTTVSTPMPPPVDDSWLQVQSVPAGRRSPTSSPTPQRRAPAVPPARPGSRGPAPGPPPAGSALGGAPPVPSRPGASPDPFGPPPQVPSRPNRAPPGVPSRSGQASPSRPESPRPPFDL
Description: Inhibition of dynamin 1-mediated synaptic vesicle endocytosis in Sprague-Dawley rat synaptosomes assessed as uptake of FM 4-64 dye after 30 mins by automated acquisition and analysis system. The format is subcellular, Brain. A digest of the protocol:
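Rat brain nerve terminals (isolated synaptosomes) used for synaptic vesicle endocytosis. Endocytosis was tracked as change in uptake of the styryl dye FM4-64, an endocytic marker.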

The target of test [3] is T2, Dynamin-2 (Homo sapiens, UniProt P50570).
T2 sequence (P50570 whole entry): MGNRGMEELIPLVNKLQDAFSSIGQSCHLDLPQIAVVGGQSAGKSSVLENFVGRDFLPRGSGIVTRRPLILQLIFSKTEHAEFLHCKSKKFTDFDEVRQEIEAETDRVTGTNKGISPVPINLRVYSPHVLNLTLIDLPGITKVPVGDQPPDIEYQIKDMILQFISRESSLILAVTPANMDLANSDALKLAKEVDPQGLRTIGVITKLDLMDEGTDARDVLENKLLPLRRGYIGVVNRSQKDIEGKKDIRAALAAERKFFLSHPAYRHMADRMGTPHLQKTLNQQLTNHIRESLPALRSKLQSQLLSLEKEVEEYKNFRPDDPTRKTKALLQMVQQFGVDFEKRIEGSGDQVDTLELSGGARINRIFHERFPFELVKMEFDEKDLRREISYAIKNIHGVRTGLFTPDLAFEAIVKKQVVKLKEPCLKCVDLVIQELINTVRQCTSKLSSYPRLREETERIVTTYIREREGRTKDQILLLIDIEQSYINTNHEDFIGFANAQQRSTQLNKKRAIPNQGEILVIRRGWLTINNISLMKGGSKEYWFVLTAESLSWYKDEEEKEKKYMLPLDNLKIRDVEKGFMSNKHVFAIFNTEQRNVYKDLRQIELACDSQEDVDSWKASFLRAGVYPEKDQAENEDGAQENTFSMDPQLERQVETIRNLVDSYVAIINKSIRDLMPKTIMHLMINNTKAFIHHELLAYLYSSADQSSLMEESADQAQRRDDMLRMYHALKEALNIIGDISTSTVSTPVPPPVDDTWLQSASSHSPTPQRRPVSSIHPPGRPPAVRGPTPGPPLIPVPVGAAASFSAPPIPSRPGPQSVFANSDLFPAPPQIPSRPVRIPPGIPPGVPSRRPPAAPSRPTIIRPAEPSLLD
Description: Inhibition of recombinant dynamin 2 expressed in Sf9 cells after 30 mins by malachite green method.

Test [4] has as its target T2, Dynamin-2. As to the kind of experiment: Inhibition of dynamin 2-mediated receptor-induced endocytosis in human U2OS cells assessed as uptake of Tf-TxR dye after 30 mins by automated acquisition and analysis system. Type of test: cell-based.
The species named for test [5] is Ovis aries. Description: Competitive inhibition of dynamin 1 from sheep brain at 14 to 19 uM by Lineweaver-Burke plot. In short, it runs like this:
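Dynamin I GTPase purified from sheep brain, read by malachite green phosphate release. Michaelis-Menten kinetics with inhibitor at 14, 15, 16, 17, 18 and 19 μM and Mg2+·GTP substrate at 60-200 μM. Double-reciprocal (Lineweaver-Burke) plot of reaction velocity against substrate. Four independent experiments, each in triplicate; mean ± SEM.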

The species entered for test [6] is Ovis aries. Description: Inhibition of sheep brain dynamin 1 at 300 uM after 30 mins by malachite green method. A digest of the protocol: as §1

As usually defined, the IC50 is the concentration needed to halve the response being measured. For `O=C(Nc1cc(Cl)ccc1C(=O)O)c1ccc2c(c1)C(=O)N(c1ccc([N+](=O)[O-])cc1)C2=O`, the IC50 in test [1] was 16.6 µM.
Same read-out and setting: under `O=C(O)c1ccc(N2C(=O)c3ccc(C(=O)Nc4cc(Cl)ccc4C(=O)O)cc3C2=O)cc1` stands 95 µM.
As usually defined, the inhibition is the relative decrease from the control value, in per cent. Take `O=C(Nc1cc(Cl)ccc1C(=O)O)c1ccc2c(c1)C(=O)N(c1ccccc1)C2=O`: the inhibition entry in the test listed under Ovis aries [2] is “inactive”.
On to `O=C(Nc1cc(Cl)ccc1C(=O)O)c1ccc2c(c1)C(=O)N(C1CCCc3ccccc31)C2=O` (centres undefined), for which, in the test listed under Ovis aries [2], the inhibition result is “inactive”.
For the molecule `O=C(Nc1cc(Cl)ccc1C(=O)O)c1ccc2c(c1)C(=O)N(Cc1cccnc1)C2=O`, the midpoint of inhibition in test [1], the IC50, lay at 84 µM.
The molecule `CC(C)(C)c1ccc(N2C(=O)c3ccc(C(=O)Nc4cc(Cl)ccc4C(=O)O)cc3C2=O)cc1` returned an IC50 in test [1] of 112 µM.
Consider `O=C(Nc1cc(Cl)ccc1C(=O)O)c1ccc2c(c1)C(=O)N(c1ccc(CO)cc1)C2=O`, for which the half-maximal inhibitory concentration (IC50) was 4.58 µM in test [1] and 690 µM at Dynamin-1 (read-out: IC50).
For `O=C(Nc1cc(Cl)ccc1C(=O)O)c1ccc2c(c1)C(=O)N(c1ccc(O)cc1)C2=O`, the IC50 in test [1] is 39.8 µM; at Dynamin-2 [3] it was 114 µM; on Dynamin-2 [4] it was “Not Active”; on Dynamin-1 it was “Not Active”.
Molecule `O=C(Nc1cc(Cl)ccc1C(=O)O)c1ccc2c(c1)C(=O)N(c1ccc(C(=O)O)c(O)c1)C2=O` returned an IC50 in test [1] of 267 µM.
As for `O=C(Nc1cc(Cl)ccc1C(=O)O)c1ccc2c(c1)C(=O)N(c1cccc(CO)c1)C2=O`, the IC50 in test [1] is 111 µM.
Consider `COc1ccc(CN2C(=O)c3ccc(C(=O)Nc4cc(Cl)ccc4C(=O)O)cc3C2=O)cc1`, for which the inhibition result in the test filed under Ovis aries [2] was “inactive”.
As for `O=C(O)Cc1ccc(N2C(=O)c3ccc(C(=O)Nc4cc(Cl)ccc4C(=O)O)cc3C2=O)cc1`, the midpoint of inhibition in test [1], the IC50, lay at 95.5 µM.
On to `O=C(Nc1cc(Cl)ccc1C(=O)O)c1ccc2c(c1)C(=O)N(CCCCc1ccccc1)C2=O`, for which the inhibition result in the test listed under Ovis aries [2] was “inactive”.
Take `O=C(Nc1cc(Cl)ccc1C(=O)O)c1ccc2c(c1)C(=O)N(c1cccc([N+](=O)[O-])c1)C2=O`: the outcome in the test filed under Ovis aries [5] was Active. The IC50 is 17.4 µM in test [1] and 12.9 µM at Dynamin-1 (read-out: IC50).
In test [1], `O=C(Nc1cc(Cl)ccc1C(=O)O)c1ccc2c(c1)C(=O)N(c1ccccc1-c1ccccc1)C2=O` had an IC50 greater than 400 µM. Also, the inhibition in the test filed under Ovis aries [2] amounted to 40%.
With `CSc1ccc(N2C(=O)c3ccc(C(=O)Nc4cc(Cl)ccc4C(=O)O)cc3C2=O)cc1`, the inhibition entry in the test filed under Ovis aries [2] was “inactive”.
Same read-out and setting: under `Cc1cccc(C)c1N1C(=O)c2ccc(C(=O)Nc3cc(Cl)ccc3C(=O)O)cc2C1=O` stands “inactive”.
`O=C(O)CCc1ccc(N2C(=O)c3ccc(C(=O)Nc4cc(Cl)ccc4C(=O)O)cc3C2=O)cc1`: it took 104 µM to reach half-maximal inhibition in test [1] (IC50).
With `O=C(Nc1cc(Cl)ccc1C(=O)O)c1ccc2c(c1)C(=O)N(Cc1ccccc1)C2=O`, the inhibition result in the test listed under Ovis aries [2] is “inactive”.
Regarding `Nc1cccc(N2C(=O)c3ccc(C(=O)Nc4cc(Cl)ccc4C(=O)O)cc3C2=O)c1`, half-maximal inhibition in test [1] (IC50) required 94 µM.
On to `O=C(Nc1cc(Cl)ccc1C(=O)O)c1ccc2c(c1)C(=O)N(c1cccc(O)c1)C2=O`, for which the inhibition result in the test filed under Ovis aries [2] was “inactive”.
Still for that read-out and setting: as for `O=C(Nc1cc(Cl)ccc1C(=O)O)c1ccc2c(c1)C(=O)N(CCc1ccccc1)C2=O`, the entry is “inactive”.
`CCOC(=O)c1ccc(N2C(=O)c3ccc(C(=O)Nc4cc(Cl)ccc4C(=O)O)cc3C2=O)cc1` registered an inhibition in the test listed under Ovis aries [6] of 50%.
`COc1ccc(N2C(=O)c3ccc(C(=O)Nc4cc(Cl)ccc4C(=O)O)cc3C2=O)cc1` gave an IC50 in test [1] of 78 µM.
In the case of `COc1cccc(N2C(=O)c3ccc(C(=O)Nc4cc(Cl)ccc4C(=O)O)cc3C2=O)c1`, the inhibition entry in the test listed under Ovis aries [2] is “inactive”.
Same read-out and setting: as for `Nc1ccc(N2C(=O)c3ccc(C(=O)Nc4cc(Cl)ccc4C(=O)O)cc3C2=O)cc1`, the entry is “inactive”.
For `O=C(Nc1cc(Cl)ccc1C(=O)O)c1ccc2c(c1)C(=O)N(c1ccccc1C(=O)O)C2=O`, inhibition in test [1] was half-maximal at 184 µM (IC50).
For `O=C(Nc1cc(Cl)ccc1C(=O)O)c1ccc2c(c1)C(=O)N(c1ccccc1CO)C2=O`, the inhibition entry in the test filed under Ovis aries [2] is “inactive”.
Regarding `O=C(Nc1cc(Cl)ccc1C(=O)O)c1ccc2c(c1)C(=O)N(c1ccccc1O)C2=O`, the values for the IC50 (in test [1]; on Dynamin-1 (read-out: IC50)) were 61 µM and 119 µM, respectively.
On to `O=C(Nc1cc(Cl)ccc1C(=O)O)c1ccc2c(c1)C(=O)N(c1cccc3ccccc13)C2=O`, for which the inhibition entry in the test filed under Ovis aries [2] is “inactive”.
For the molecule `Nc1ccccc1N1C(=O)c2ccc(C(=O)Nc3cc(Cl)ccc3C(=O)O)cc2C1=O`, the IC50 in test [1] came out at 311 µM.
